Measurements taken from the RNAGym collection of RNA variant scans (doi:10.1038/s41586-018-0170-7).

B1: tRNA (parent)
chain: GUUCCGUUGGCGUAAUGGUAACGCGUCUCCCUCCUAAGGAGAAGACUGCGGGUUCGAGUCCCGUACGGAACG

Variants of: B1
Assay: yeast fitness, log relative to wild type (ln ratio); higher = fitter; tRNA-Arg(CCU), competitive growth, 37 C, 1 M NaCl
How it was run: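 Variants were counted by 125 bp paired-end Illumina sequencing after pools of a combinatorial tRNA-Arg(CCU) library, held on a HIS3 centromeric plasmid in BY4742 lacking the chromosomal gene, grew ~6.5 generations (~26.5 h) in SC-HIS 1M NaCl at 37 °C. Each genotype's fitness is the natural log of its generations relative to the wild type's. Generations were OD-scaled log2 output/input frequencies, inverse-variance weighted over replicates.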

In order of rising “yeast fitness (ln)” value:
1. U2G G6U C46U C66A A69G A70U C71U  -0.646
2. G1A U2G G6U C66U A69G A70U C71U  -0.553
3. G6A A43C C66U A69G C71U  -0.51
4. U2G G6U C27U A43C C66U A69G A70G C71U  -0.51
5. G1A C27U C46U C66U A69G A70U C71U  -0.504
6. G1A U2G G6U C27U A43C A69G A70U C71U  -0.494
7. G6U C66U A69G A70U C71U  -0.481
8. G1A U2G C27U A43C C66A A69G A70G C71U  -0.472
9. G1A G6U C27U A43C C46U C66U A70U C71U  -0.471
10. G1A G6A C27U C46U C66U A69G A70U  -0.468
11. U2G G6U A43C C66U A69G A70U C71U  -0.468
12. G1A G6U C27U C66U A70U C71U  -0.461
13. U2G G6A C66U A69G A70G  -0.448
14. G6A C27U C46U C66U A69G C71U  -0.446
15. G1A C27U A43C C66U C71U  -0.437
16. G1A U2G G6A C27U A43C C46U C71U  -0.42
17. G1A U2G G6U A43C A70U C71U  -0.41
18. G6U C27U A43C C66U A70G  -0.407
19. G6U A43C C66U A70G C71U  -0.392
20. U2C A43C C46U C66U A69G A70U C71U  -0.39
21. G1A G6U A43C C66A A70U C71U  -0.386
22. G6U C27U A43C A69G C71U  -0.384
23. G1A G6U A43C A70G C71U  -0.383
24. G1A G6A A43C C66U A70G C71U  -0.377
25. G1A G6U C27U A69G A70G C71U  -0.376
26. G6U A43C C66A A69G A70G  -0.373
27. G1A C27U C66U A69G A70U C71U  -0.364
28. U2C G6U C27U A43C C66U A70U C71U  -0.363
29. C27U A43C C46U C66U A69G C71U  -0.361
30. G1A A43C C46U C66A A69G A70U C71U  -0.36
31. U2G G6A C46U C66U A70G C71U  -0.35
32. G6U C27U A43C C66U A69G A70U  -0.349
33. U2C G6U C27U A43C C66U A69G A70G C71U  -0.347
34. U2G G6U C27U A43C C46U A69G C71U  -0.336
35. G1A G6U C27U A43C C46U C66A A70U C71U  -0.325
36. G6U A43C C46U C66U A69G A70G C71U  -0.325
37. G1A C27U C66A A69G A70G C71U  -0.325
38. G1A C27U A43C C46U A69G A70U  -0.324
39. U2G G6U A43C C66U A69G A70G  -0.323
40. G6A A43C C46U C66A A69G A70U  -0.317
41. G6U C27U C46U C66U A69G A70U  -0.308
42. G1A U2G C27U C66A A70G C71U  -0.306
43. U2C C27U A43C C46U C66U A69G A70G  -0.303
44. G1A U2C G6U C66U A70G  -0.302
45. U2G G6A C27U A43C C66A A69G A70U  -0.301
46. U2C G6A C46U C66U A69G  -0.293
47. U2G G6A C27U A43C C66U A70G C71U  -0.29
48. G1A U2G G6A C27U A43C C46U A69G C71U  -0.283
49. G1A U2G G6A A43C C46U C66A A70U C71U  -0.282
50. G1A U2G G6U C27U A69G C71U  -0.274
51. G1A G6A C66A A70G C71U  -0.267
52. U2G C27U A43C C46U C66U A70U C71U  -0.265
53. G6A C27U A43C C66U C71U  -0.264
54. G1A U2C G6U C27U A43C C71U  -0.263
55. G1A U2G G6A C27U C71U  -0.263
56. G1A G6A A43C C71U  -0.257
57. C27U C46U A70G C71U  -0.256
58. G6U A43C C46U C66U C71U  -0.254
59. G1A U2G A43C C46U C66U A69G A70G  -0.254
60. U2G G6A C66U A70G C71U  -0.253
61. G6A C27U C46U A69G C71U  -0.252
62. U2G G6U C66A A69G A70G  -0.25
63. U2G C27U C46U C66U A69G A70G C71U  -0.245
64. G1A U2G A43C C46U C66U A70U C71U  -0.242
65. U2C G6U C46U A69G A70G C71U  -0.236
66. U2G C27U C66U A69G  -0.231
67. U2G G6A A43C C46U C66U A69G A70G C71U  -0.229
68. G1A U2G C27U A43C C46U A70U  -0.229
69. A43C C66U A69G A70U  -0.224
70. G6U C27U C46U A70U C71U  -0.214
71. U2C G6A C27U A43C A69G A70G  -0.211
72. G1A C27U A43C C46U C66A A70G C71U  -0.211
73. G1A G6A C27U C46U C66U A70G C71U  -0.21
74. U2G C46U C66U A69G C71U  -0.209
75. G1A U2C G6U C27U A43C C46U A70G  -0.207
76. U2G G6U C27U C66U A70G  -0.207
77. U2C C66U  -0.207
78. U2G C27U A43C A69G A70G C71U  -0.204
79. G1A A70G  -0.204
80. G1A U2C G6U C46U C66U A70U C71U  -0.203
81. U2G G6A C27U A43C C66A C71U  -0.2
82. U2G G6A A43C C46U C66U A69G A70G  -0.199
83. U2C G6U C27U C46U A69G A70U  -0.196
84. G1A U2C A43C C46U C66U A69G A70U  -0.195
85. U2G A43C C46U C66A A70U C71U  -0.193
86. G1A G6U A43C  -0.192
87. G6A C27U A43C C46U C66A A70G  -0.191
88. G1A A43C C46U C66A A70U C71U  -0.189
89. U2C A43C C66A A69G A70G  -0.186
90. C27U C66A A69G C71U  -0.184
91. G6A C27U A43C C46U C66U A70U  -0.183
92. U2G C27U A43C C46U C66A C71U  -0.182
93. A43C C66U  -0.178
94. G1A U2G G6A C46U A70G  -0.176
95. G1A U2C C27U A43C A70U C71U  -0.175
96. U2C G6A C66U A70U C71U  -0.172
97. U2G C27U A43C C66A  -0.171
98. U2G G6U A43C C46U A70U C71U  -0.168
99. G1A C27U C46U A69G A70G  -0.166
100. G6A C66A  -0.163
101. U2G G6A C46U C66U A69G  -0.163
102. U2G A43C C66A A69G A70G  -0.162
103. U2C A43C C46U C66U A70G C71U  -0.152
104. U2G C27U A43C A70G C71U  -0.151
105. U2C C27U A43C C66U  -0.15
106. A43C C46U C66U A70G C71U  -0.149
107. G1A G6U A70G C71U  -0.148
108. G1A U2C G6U A43C C46U A70U C71U  -0.144
109. U2G G6A C27U A70U C71U  -0.144
110. G1A U2C C27U C46U C66U  -0.144
111. U2G C27U C46U C66A A70U  -0.143
112. G6U C46U C66U A70G C71U  -0.138
113. G1A U2C C46U A69G C71U  -0.134
114. U2G G6A C27U C46U A69G A70U  -0.133
115. G1A U2G A43C C71U  -0.129
116. C46U A70U C71U  -0.129
117. U2G G6A C66A A70U C71U  -0.123
118. G1A A43C C46U C66A A70G  -0.113
119. G1A A43C C46U C66A A69G A70U  -0.113
120. G1A G6A C27U C46U C66A C71U  -0.11
121. U2G G6U C27U C46U C66U A70U  -0.106
122. A43C C46U C66A A69G A70G C71U  -0.103
123. G1A U2G G6U  -0.102
124. U2G A69G C71U  -0.101
125. U2C G6A C27U A43C C66U A70G C71U  -0.101
126. G1A U2G C66A C71U  -0.0937
127. A43C A70U C71U  -0.0836
128. A43C C46U A69G A70G C71U  -0.0835
129. U2C G6U C27U A43C  -0.0819
130. U2C A70U C71U  -0.0765
131. G1A G6U C27U C66A C71U  -0.0761
132. C66A A69G A70G C71U  -0.0757
133. C66U A69G A70G  -0.0718
134. G1A U2C G6A C27U C46U A69G A70U  -0.07
135. G1A U2C G6U C46U C66U A70U  -0.0663
136. U2C C27U C66U A70G  -0.0659
137. U2G C27U A43C C46U C71U  -0.0621
138. G1A A70U C71U  -0.0607
139. G1A U2C A43C A70G  -0.0553
140. U2C G6U C27U A43C C46U C66A A69G A70G  -0.051
141. U2C G6A A43C  -0.0449
142. U2C C27U A70G  -0.0415
143. G6U  -0.0403
144. G1A U2C C27U C46U A69G A70G C71U  -0.0376
145. G1A U2C G6A A70G C71U  -0.0357
146. U2G G6U C27U A43C C66A  -0.0341
147. G1A U2C G6U C66A A69G A70G C71U  -0.0278
148. U2C G6U C46U C66A  -0.0276
149. U2C G6U C46U A70G C71U  -0.0274
150. U2C C27U A43C A70G  -0.0248
151. A43C A69G  -0.0224
152. A43C A70G  -0.022
153. U2C G6A A43C C66U A70G  -0.0213
154. U2G G6U C46U  -0.0208
155. G1A U2C G6U A43C C66A A70G C71U  -0.0204
156. U2C C27U C46U  -0.0168
157. G6A C46U C66U A70G  -0.0166
158. G1A U2C C46U C71U  -0.0165
159. G6A C27U C46U C66U  -0.0122
160. G1A U2C C46U C66U A70G C71U  -0.01
161. A43C C46U A70G  -0.00498
162. U2C G6A C46U C66U A70G  -0.00418
163. G6U C46U C66A C71U  -0.00198
164. G6U C46U C66A A70U  0.00243
165. U2C G6A C46U C66U  0.00338
166. U2C A43C C46U  0.00393
167. U2C  0.0175
